Hits are enriched below; roughly 4.9% of the tested compounds scored in any of these assays.
APP 5'UTR act – activates APP 5'UTR luciferase reporter; AID 1276; SH-SY5Y APP 5'UTR luciferase reporter, luminescence; zero percent = DMSO vehicle wells; 1% of 190,000 active; activation, % at 2 µM;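 active = activation above a set limit, based on mean plus 3 SD of controls, cut at about 140% in these data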
STAT3 act-1 – STAT3 signaling activation; 0.91% of 190,000 active; U3A cells, IL-6 STAT3-luciferase reporter, luminescence; 100% = signal with IL-6 EC80 alone; activation (% of control), % at 5.6 µM;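 active = activation above the screen-wide mean of compound activation plus 3 SD, cut at about 130% in these data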;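 note: 0% = background luminescence of wells with medium and substrate only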
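system = STAT3-luciferase reporter U3A cells | reagent = IL-6 stimulus at 33 ng/mL final | timing = 1 h compound pre-exposure, 6 h IL-6 stimulation, 37 °C | measured by = luminescence | evaluation = % activation versus median of IL-6-stimulated wells | control set = IL-6-only wells as 100% reference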
STAT1 act-1 – increases IFN-gamma driven STAT1 reporter signal; activation (% of control), % at 5.5 µM; 2.6% of 200,000 active; NIH 3T3 STAT1-luciferase reporter, luminescence; 100% = IFN-gamma alone, no compound;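 active = activation above the screen-wide mean activation plus 3 SD, cut at about 130% in these data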;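 note: raw ratio to IFN-gamma control signal so 100% means no change and 0% no light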
STAT1 blocker – STAT1 signaling inhibition. NIH 3T3 STAT1-luciferase reporter, IFN-gamma, luminescence. inhibition, % at 5.5 µM. 0.35% of 200,000 active. AID 920;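 active = inhibition above a set limit, the mean inhibition across all tested compounds plus 3 SD, cut at about 34% in these data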;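 note: 0% = IFN-gamma with DMSO and 100% = IFN-gamma with 300 µM nifuroxazide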
STAT3 blocker – STAT3 signaling inhibition; U3A cells, IL-6 STAT3-luciferase reporter, luminescence; host cell line lacks STAT1; inhibition, % at 5.5 µM; 0.89% of 190,000 active;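 active = inhibition above the mean inhibition across all screened compounds plus 3 SD, cut at about 44% in these data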;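 note: 0% = DMSO only wells and 100% = 100 µM nifuroxazide control wells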
NF-kB neuron act – raises NF-kB expression in human neuronal cells; 1.6% of 190,000 active; NF-kB reporter expression; stronger effect = higher value; fold change at 12.5 µM; AID 1239; in the data active = fold change above about 3.3
STAT3 act-2 – STAT3 activation, confirmation assay | potentiation (% of control), % at 5.7 µM | shares compounds with STAT3 act-1 | U3A STAT3-luciferase reporter, IL-6 potentiation, luminescence; U3A cells lack STAT1; 100 means same as IL-6 alone | 64% of 1,200 active;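 active = percent activation of the STAT3 luciferase reporter above a set limit taken from the earlier primary screen, cut at about 130% in these data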;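 note: 0% = background signal of medium plus substrate and 100% = median of IL-6 with DMSO wells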
NFkB act 2 – NF-kappaB activation in STAT3 activator counter-screen. activation (% of control), % at 5.7 µM. AID 1309. shares compounds with STAT3 act-1. 11% of 1,200 active. human cells, NF-kappaB reporter activation; in the data active = activation above about 120%;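 note: reporter induced by TNF-alpha stimulation; 100% = median of stimulated DMSO wells and 0% = no signal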
STAT1 act-2 – STAT1 activation in STAT3 activator counter-screen; shares compounds with STAT3 act-1; 13% of 1,200 active; activation (% of control), % at 5.7 µM; AID 1318; NIH 3T3 STAT1-luciferase reporter, IFN-gamma, luminescence;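 active = activation above the solvent-only control well mean plus 3 SD, set per screening run, cut at about 120% in these data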;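 note: 100% = IFN-gamma with DMSO median signal so 100% means no change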
Starred values were filed as active, the others as inactive; · = no result shown.

SMILES	APP 5'UTR act	STAT3 act-1	STAT1 act-1	STAT1 blocker	STAT3 blocker	NF-kB neuron act	STAT3 act-2	NFkB act 2	STAT1 act-2
O=C/C(=C\Nc1ccc(Cl)cn1)c1nc2cc(Cl)ccc2o1	·	145*	102	-3	-53	1.4	127	108	97
Cc1ccccc1N=Nc1c(C)[nH]n(-c2ccccc2)c1=O	-7	108	113	-16	-4	1.3	·	·	·
Nc1cc(-c2cccc(Br)c2)nn1Cc1ccccc1	16	96	109	-10	9	1.4	·	·	·
CCN(CC(=O)Nc1cccc(C(C)=O)c1)S(=O)(=O)c1ccc(C)cc1	-4	97	99	0	14	0.97	·	·	·
CCOc1ccc(N/C(SCc2cccc([N+](=O)[O-])c2)=C(/C#N)C(N)=O)cc1	-10	98	87	13	4	1.1	·	·	·
CC(C)c1ccc(C2NC(=O)NC3=C2CCc2ccccc23)cc1 (stereo not drawn)	-2	91	96	4	15	0.84	·	·	·
Clc1ccc2c(NCc3ccccn3)ncnc2c1	0	140*	101	-1	-47	0.88	137*	108	118
COCCCNCC(O)COc1ccccc1F (stereo not drawn)	18	106	100	-2	3	1.1	·	·	·
CCOC(=O)c1cc[n+](CC(=O)c2ccc(F)cc2)cc1	7	96	91	10	6	1.4	·	·	·
COc1ccc(OC)c2sc(NC(=O)c3ccc(Br)s3)nc12	20	98	101	0	3	1.2	·	·	·
COc1ccc(OC)c(-c2nnc(NC(=O)C(C)Sc3nncn3C)s2)c1 (stereo not drawn)	-8	140*	101	-1	-44	1.1	119	105	101
CCOc1ccccc1C(=O)Nc1ccsc1C(=O)OC	-85	101	104	-5	-3	1.5	·	·	·
Cc1cc(NC(=O)C(C)C)n(-c2nc3ccccc3s2)n1	4	143*	120	-24	-40	1	163*	116	117
Clc1ncccc1-c1nnn(-c2ccccc2Br)n1	6	·	121	-21	·	1.7	·	·	·
Cc1[nH]n(-c2ccccc2)c(=O)c1N=Nc1ccccc1O	-57	168*	102	-5	-77	1.3	171*	109	123*
Nc1ccc(Cc2nc3cc4ccccc4cc3[nH]2)cc1	36	136*	112	-13	-39	1.9	143*	113	130*
CC(=O)c1cc(C(=O)N2CCc3c([nH]c4ccccc34)C2C2CCCCC2)[nH]n1 (stereo not drawn)	3	157*	98	0	-56	1.2	155*	104	96
Cn1c(O)c(C2=c3ccccc3=NC2=O)[nH]c1=S	1	142*	88	13	-47	1.1	155*	103	93
O=C(CN1C(=O)/C(=C/c2c(F)cccc2Cl)Oc2ccccc21)NCc1ccco1	40	154*	92	8	-61	1.3	187*	99	96
COC(=O)C(C)Oc1ccc(-c2nccc(-c3cccs3)n2)cc1 (stereo not drawn)	0	101	117	-19	4	1.4	·	·	·
CC1(C)Cc2ccccc2C(/C(C#N)=N/O)=N1	9	100	101	-3	3	1.2	·	·	·
COc1ccc(S(=O)(=O)Nc2nc3ccccc3s2)cc1OC	-15	154*	102	-2	-56	0.95	142*	100	94
Cc1cc(C)n(-c2nc3ccccc3c(=O)n2OCc2ccc(Cl)cc2)n1	1	145*	89	12	-45	0.8	128	102	95
Cc1cc(C)n(-c2nc(-c3ccccc3)cs2)n1	·	137*	107	-14	-44	2.6	120	121*	122*
Cc1cccn2cc(CNc3ccccc3)nc12	17	98	123	-25	8	2.3	·	·	·
SMILES	APP 5'UTR act	STAT3 act-1	STAT1 act-1	STAT1 blocker	STAT3 blocker	NF-kB neuron act	STAT3 act-2	NFkB act 2	STAT1 act-2
Nc1nnc(SCC(=O)OCC(=O)c2ccccc2Br)s1	-1	94	96	4	11	1.1	·	·	·
COCCn1c(C)cc(C(=O)Cn2nc(C(=O)O)c3ccccc3c2=O)c1C	44	92	128	-30	15	1.7	·	·	·
COc1cc(/C=N/NC(=O)c2cccc([N+](=O)[O-])c2)ccc1OCc1ccccc1	14	89	102	-2	19	1.2	·	·	·
Nc1cc(-c2nn[nH]n2)ccc1F	7	95	96	5	10	1	·	·	·
CCOc1ccccc1CN1CCN(Cc2csc(C(C)=O)c2)CC1CCO (stereo not drawn)	-2	101	95	3	4	0.91	·	·	·
Cc1ccc(NC(=O)C2C3/C=C\CCCCC32)cc1C (stereo not drawn)	9	113	121	-23	-11	1.4	·	·	·
CCOc1ccccc1NC(=O)Cn1nnc(C(=O)NCc2ccco2)c1N	-96	138*	107	-7	-37	3.7*	108	142*	101
CCOc1ccc(Nc2nc(C)cc(C)c2C#N)cc1	·	140*	93	2	-45	1.3	126	102	104
COc1ccc(C2C(C(C)=O)=C(O)C(=O)N2c2nccs2)c(OC)c1 (stereo not drawn)	3	98	103	-5	9	1.2	·	·	·
CC1(C)CC(=O)C(c2c[nH]c3ccccc23)C(=O)C1	11	152*	94	5	-55	0.87	163*	109	103
CN(C)C(=O)COC(=O)/C=C/c1ccccc1[N+](=O)[O-]	8	162*	77	25	-73	0.74	143*	104	73
CCSc1nnc(NC(=O)C2Cc3ccccc3CN2S(=O)(=O)CC)s1 (stereo not drawn)	-1	93	120	-22	10	1.1	·	·	·
Cc1cc(/C=N/n2cnnc2)c(O)c([N+](=O)[O-])c1	4	139*	100	0	-43	1.2	149*	99	95
CCC1=NN=C(c2ccc(F)cc2)C(c2c[nH]c3ccccc23)N1O (stereo not drawn)	29	163*	93	-1	-71	1.9	159*	104	112
O=C(NC(=S)Nc1ccccc1N1CCCC1)c1cccc(F)c1	-1	152*	93	6	-57	1.2	154*	105	89

Assay outcomes deposited in PubChem BioAssay by several laboratories.
